KCNQ1 inh = inhibitors of human KCNQ1 potassium channel. B-score at 10 µM. P51787. hit rate 1.3% among 310,000. CHO-K1 KCNQ1, FluxOR thallium flux fluorescence; active compounds read high;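 active means compounds whose thallium flux B-score, printed positive for inhibition, exceeds three library SD while starting fluorescence stays within three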;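 further: channel opened by potassium depolarization with thallium stimulus after 20 min compound exposure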
KCNK3 inh = human KCNK3 channel inhibition, primary screen; B-score at 10 µM; hit rate 0.84% among 340,000; CHO-KCNK3 thallium flux, FluxOR fluorescence; active compounds read low;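 active means B-score under library mean minus 4 SD, starting fluorescence ratio at most library mean plus 5 SD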;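 further: more negative B-score means stronger inhibition of thallium flux through KCNK3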
KCC2 mod = modulators of human KCC2 chloride dependent transport | hit rate 2.2% among 190,000 | B-score of Tl+ flux slope (higher = more flux/activation; lower = inhibition) at 10 µM | KCC2 cells, thallium flux FluoZin-2 fluorescence;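 active means thallium flux slope and its plate-corrected score both differing from the plate sample mean at a set confidence after two filtering rounds, in either direction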;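 further: slope of fluorescence scaled to starting intensity during 10 to 20 s after thallium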
KCNQ1 act = potentiators or activators of human KCNQ1 potassium channel | CHO-K1 KCNQ1, thallium flux FluxOR fluorescence; active compounds read high | hit rate 0.35% among 310,000 | B-score at 10 µM | P51787;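 active means fluorescence ratio B-score, a plate-corrected score, at least three library SD, with initial intensity B-score within 5 SD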
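assay system = KCNQ1-transfected CHO-K1 cells | medium = assay buffer with matched DMSO | probe or stimulus = depolarizing K+/Tl+ stimulus, K2SO4 and Tl2SO4 each 12.5 mM in 5x stock | dosing = single dose | incubation = dye 90 min, compound 20 min, room temperature | detection = kinetic FluxOR fluorescence, 10 s baseline plus 110 s post-stimulus | evaluation = ratio B score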
KCNK9 inh = human KCNK9 channel inhibition. Q9NPC2. HEK293 KCNK9, FluxOR thallium flux fluorescence; active compounds read low. B-score at 10 µM. hit rate 1.2% among 310,000. AID 488922;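 active means ratio B-score over 3 SD below the library mean, with starting fluorescence within 5 SD of its mean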;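 further: negative B-score means less thallium flux so channel inhibition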
hERG protect = compounds protecting human hERG from proarrhythmic drug block. Q12809. AID 1511. hit rate 0.51% among 310,000. CHO-hERG, FluxOR thallium flux, dofetilide IC70 present. activation (rescue from dofetilide block), less the hit threshold, % at 10 µM;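 active means activation above the mean of controls blocked by dofetilide plus 5 SD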;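 further: thallium influx through hERG after potassium depolarization seen as dye fluorescence rise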
KCNK9 inh conf = human KCNK9 inhibitor confirmation. inhibition, % at 10 µM. HEK293 KCNK9 cells, FluxOR thallium flux fluorescence. shares compounds with KCNK9 inh. hit rate 43% among 4,900. AID 492992;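 active means thallium signal inhibited by more than 5 SD of the compound-free buffer control wells, on both duplicate plates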;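 further: 0% = assay buffer control wells without compound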
Kir21 sel = mouse Kir2.1 off-target activity of KCNK9 modulators | shares compounds with KCNK9 inh | Kir2.1 cells, FluxOR thallium flux fluorescence | inhibition, % at 10 µM | hit rate 4% among 4,900 | AID 492993;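 active means thallium signal drop more than 5 SD beyond the mean of the no-compound control wells, seen in both duplicate plates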;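 further: signal is fluorescence rise after thallium addition divided by baseline fluorescence; plate controls were assay buffer only for no effect and full block by chlorpromazine control for full effect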
Target sequence (P35561 whole entry, looked up): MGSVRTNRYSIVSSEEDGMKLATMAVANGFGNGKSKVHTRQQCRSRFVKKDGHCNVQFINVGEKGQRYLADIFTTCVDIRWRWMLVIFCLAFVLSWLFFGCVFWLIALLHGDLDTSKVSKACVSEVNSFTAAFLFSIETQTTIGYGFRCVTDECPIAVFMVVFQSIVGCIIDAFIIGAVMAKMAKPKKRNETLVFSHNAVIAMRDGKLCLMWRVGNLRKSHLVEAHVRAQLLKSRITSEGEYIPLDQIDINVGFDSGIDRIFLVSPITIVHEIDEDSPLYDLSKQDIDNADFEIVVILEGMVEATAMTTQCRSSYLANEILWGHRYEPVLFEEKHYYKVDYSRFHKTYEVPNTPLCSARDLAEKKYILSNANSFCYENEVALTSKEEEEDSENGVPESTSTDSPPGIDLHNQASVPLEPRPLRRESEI
KCNK9 uninduced = second counter-screen for KCNK9 modulators: effect in non-induced cells; shares compounds with KCNK9 inh; inhibition, % at 10 µM; AID 492997; non-induced KCNK9-HEK293, FluxOR thallium flux; hit rate 40% among 4,900;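 active means thallium signal drop beyond 5 SD of the untreated control mean, on both duplicate plates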;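 further: plate controls were buffer only IC0 wells for no effect and SID17386958 at its maximal inhibitory level for full effect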
KCNK3 confirm = human KCNK3 channel inhibition, confirmation assay; shares compounds with KCNK3 inh; CHO-KCNK3 thallium flux, FluxOR fluorescence; 0% buffer, 100% carvedilol maximal block; ratio percent of control, % at 10 µM; hit rate 99% among 2,400;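 active means ratio percent of control, averaged over triplicates, above buffer control mean plus 5 SD, cut at about 64% in these data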;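 further: ratio is the fluorescence rise from min to max over baseline after thallium stimulus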
KCNK3 uninduced = counter-screen for KCNK3 inhibitors: effect in non-induced cells. non-induced KCNK3 parental cells, FluxOR thallium flux; active compounds read low. thallium flux ratio (lower = more inhibition) at 10 µM. hit rate 40% among 2,400. shares compounds with KCNK3 inh;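 active means thallium flux ratio, averaged over three wells, more than 5 SD below the buffer control mean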;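 further: host cells are CHO cells without KCNK3 induction; ratio is peak minus trough fluorescence over baseline then normalized to buffer controls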
* hit, by the source's call; i = inactive; · = no result given. Compounds with a hit are over-represented: about 4.1% of the library has one in this group of screens.

SMILES | KCNQ1 inh | KCNK3 inh | KCC2 mod | KCNQ1 act | KCNK9 inh | hERG protect | KCNK9 inh conf | Kir21 sel | KCNK9 uninduced | KCNK3 confirm | KCNK3 uninduced
Fc1ccc(C(c2nnnn2C2CCCC2)N2CCc3ccccc32)cc1 (stereo not drawn) | i | -9.3* | · | i | -9.5* | -12 | 38%* | i | 46%* | 107* | i
Cc1ccc(SC/C(O)=C(\C#N)c2nc3ccccc3n2C)cc1 | i | i | 1.8 | i | i | -6 | · | · | · | · | ·
O=C(Nc1ccc(Cl)cn1)c1ccccc1SCc1ccccc1 | i | -11* | · | i | -15* | -6 | 78%* | i | 47%* | 128* | 0.15*
Clc1nc(-c2ccccc2)cc(-c2ccc(Br)cc2)n1 | 6* | -9.8* | 0.54 | i | -12* | -16 | 55%* | i | 51%* | 103* | i
O=C(COC(=O)c1ccc([N+](=O)[O-])o1)NCc1ccc2c(c1)OCO2 | · | i | · | · | · | · | · | · | · | · | ·
CCOc1ccccc1NC(=O)c1ccc(Cl)c(NC(=O)CC(c2ccccc2)c2ccccc2)c1 | i | i | · | i | -9.9* | -4 | 49%* | i | 30%* | · | ·
CCOc1ccc(/C(O)=C2/C(=O)C(=O)N(CCCN3CCOCC3)C2c2ccc(C)cc2)cc1C (stereo not drawn) | i | i | · | i | i | -11 | · | · | · | · | ·
CCn1c(SCC(=O)N/N=C(\C)c2ccncc2)nnc1-c1ccc(C)cc1 | i | i | 0.16 | i | i | -4 | · | · | · | · | ·
COCCn1c(N)c(N(Cc2ccccc2)C(=O)c2ccc(N3CCCC3=O)cc2)c(=O)[nH]c1=O | · | i | · | · | · | · | · | · | · | · | ·
Cn1ccnc1SCC(=O)Nc1cccc2ccccc12 | i | i | -0.16 | i | i | -4 | · | · | · | · | ·
Cc1ccc(-c2nn(-c3ccccc3)cc2/C=C2\SC(=S)N(CC(=O)O)C2=O)cc1 | i | i | -0.42 | i | i | -11 | · | · | · | · | ·
Cn1c2ccccc2c(=O)c2c(=O)n(-c3ccccc3)c(-c3ccc(C(C)(C)C)cc3)nc21 | i | -8.9* | 0.051 | i | -12* | -11 | 34%* | i | i | 130* | 0.099*
CCOC(=O)c1c(NC(=O)CSc2nncs2)sc(C)c1C | i | i | -0.38 | i | i | -1 | · | · | · | · | ·
Cc1ccc(NC(=O)Cn2c(=O)ccn(Cc3ccccc3)c2=O)cc1S(=O)(=O)N1CCOCC1 | · | i | · | · | · | · | · | · | · | · | ·
COCCNC(C(=O)Nc1cc(Cl)cc(Cl)c1)c1ccccc1 (stereo not drawn) | i | -9.2* | -0.23 | i | -12* | -10 | 44%* | i | 40%* | 103* | i
COc1ccc(OC)c(NC(=O)Nc2ccc3[nH]ccc3c2)c1 | i | i | · | i | i | 3 | · | · | · | · | ·
CCCN1C/C(=C/c2ccc3c(c2)OCO3)C(=O)/C(=C/c2ccc3c(c2)OCO3)C1 | i | i | -0.59 | i | i | -6 | · | · | · | · | ·
CN(Cc1ccccc1F)C(=O)c1sccc1-c1ccccc1 | i | i | · | i | i | -12 | · | · | · | · | ·
O=C(Nc1ccccc1)c1nc[nH]c1C(=O)NCCN(CCNC(=O)c1[nH]cnc1C(=O)Nc1ccccc1)CCNC(=O)c1[nH]cnc1C(=O)Nc1ccccc1 | · | i | · | · | · | · | · | · | · | · | ·
Cc1ccc(/C(C#N)=C\c2ccc(N3CCOCC3)o2)cc1 | 9* | -15* | · | i | -12* | -16 | 57%* | i | 84%* | 168* | 0.044*
C[C@]12CCC(O)CC1CCC1C2CC[C@]2(C)C(c3cc(C(F)(F)F)n[nH]3)CCC12 (stereo partly drawn) | i | i | 0.89 | i | -13* | -9 | 33%* | i | 63%* | · | ·
N#C/C(=C/c1ccc(Sc2nc3ccccc3[nH]2)o1)c1cccc(F)c1 | 13* | -9.8* | -1.3 | i | i | -15 | i | i | i | 122* | i
CCN(CC)C(=O)C1CCCN(c2ccc([N+](=O)[O-])cc2/C=N/NC(=O)c2cccc(Br)c2)C1 (stereo not drawn) | i | i | 0.21 | i | -12* | -8 | 42%* | i | 32%* | 134* | 0.13*
CCCc1nc(SCC(=O)N2CCOCC2)c2c(C)c(C)sc2n1 | i | i | · | i | i | -6 | · | · | · | · | ·
CCOC(=O)C1CCN(C(c2cccnc2)c2c(NC(=O)c3ccco3)sc(C)c2C)CC1 (stereo not drawn) | i | -11* | · | i | -19* | -17 | 66%* | i | 40%* | 136* | 0.11*
SMILES | KCNQ1 inh | KCNK3 inh | KCC2 mod | KCNQ1 act | KCNK9 inh | hERG protect | KCNK9 inh conf | Kir21 sel | KCNK9 uninduced | KCNK3 confirm | KCNK3 uninduced
O=C(Nc1ccccc1N1CCN(C(=O)c2ccccc2)CC1)c1ccc(Cl)cc1 | i | -15* | 0.0066 | i | -13* | -22 | 37%* | i | i | 113* | i
COc1ccc(CCC(=O)N2CCCC(Nc3ccc(OC)cc3)C2)cc1 (stereo not drawn) | i | i | · | i | i | -4 | i | i | i | · | ·
Cc1ccc(CN2CCCN(Cc3c(F)cccc3Cl)S2(=O)=O)cc1 | i | -10* | · | i | -14* | -5 | 60%* | i | 43%* | 113* | i
CC(C)=CCc1cc([C@@H]2CC(=O)c3ccc(O)c(CC=C(C)C)c3O2)ccc1O | i | -16* | · | i | -11* | -9 | 61%* | i | 30%* | 141* | 0.12*
Cc1nn(-c2ccccc2)c(Cl)c1/C=N/NC(=O)c1ccccc1F | i | -11* | -0.55 | i | -14* | -26 | 57%* | i | 24%* | 101* | i
O=C1C(=NO)CCc2ccccc21 | · | i | · | · | · | · | · | · | · | · | ·
CCOC(CCn1c(SCc2ccc([N+](=O)[O-])cc2)nc2ccccc2c1=O)OCC | i | i | 0.017 | i | -15* | -6 | 74%* | i | 38%* | 117* | i
Cc1nc2c(-c3ccc(F)cc3)c(C)nn2c(C)c1CCC(=O)N1CCC(Cc2ccccc2)CC1 | i | -10* | -0.72 | i | -9.8* | -10 | i | i | 42%* | 115* | i
O=C(Nc1ccc(Cl)c(S(=O)(=O)N2CCOCC2)c1)[C@@H]1CCCN1C(=O)c1cccs1 | · | i | · | · | · | · | · | · | · | · | ·

Bioassay records from PubChem.
